Reference: publication PMC7115619 (European Journal of Medicinal Chemistry, 2015)
“Also recorded” adds a separate entry of the source.

Key:
DENV-2 = assay: Plaque reduction assay, pre- and post-infection treatment, DENV-2; assay type: cell-based, Dengue virus type 2; details: Dengue virus, DENV2, Vero, 192 h, read-out: EC50 pre-infection treatment DENV-2
Method in brief: (§1)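 Vero monolayers (2.5 × 10^4 cells/well) received 100 PFU/well (DENV-2 New Guinea or HHV-2 VR-734-G). Pre-infection: virus/test compound mixture for 1 h at 37 °C, then PBS (pH 7.0) wash and CMC overlay. Post-infection: virus 1 h, wash, then compound in CMC. CMC was 2% for DENV-2 (8 days) and 0.75% for HHV-2 (72 h). Formaldehyde/crystal violet stain, plaques counted. EC50 by linear regression; mean of three experiments.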

HHV-2 = assay: Plaque reduction assay, pre- and post-infection treatment, HHV-2; assay type: cell-based, Human Herpesvirus type 2; details: Vero, 72 h, read-out: EC50 pre-infection treatment HHV-2
Method in brief: as §1

Vero cells = assay: MTT cytotoxicity on Vero cells; assay type: cell-based, Cercopithecus aethiops; details: read-out: IC50 (μM) 72 h, inhibitory concentration of cell proliferation
[1] = tested on: HHV-1 (CDC Atlanta strain); assay: Screening against HHV-1 by end-point titration technique; assay type: cell-based, Human Herpesvirus type 1; details: Vero cell line; 10 TCID50; 48 h
Method in brief: (§2)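 Vero cells (2.0 × 10^4 cells/well) were grown to ≥80% monolayer. 10 TCID50 virus was mixed with test compound (6.25–50 μg/mL) in DMEM/2% FBS containing CMC: 1% for HHV-1, 0.5% for HHV-2. Mixture held 15 min at room temperature, then incubated at 37 °C: 48 h (HHV-1) or 72 h (HHV-2). Crystal violet/formaldehyde stain, plaques counted. Titer reduction factor: ≥1 × 10^3 relevant, 1 × 10^2 moderate. Two experiments in quadruplicate.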

HHV-2 (VR-734-G strain) = assay: Screening against HHV-2 by end-point titration technique; assay type: cell-based, Human Herpesvirus type 2; details: Vero cell line; 10 TCID50; 72 h
Method in brief: as §2

| Compound | EC50 (DENV-2) | EC50 (HHV-2) | IC50 (Vero cells) | Rf, reduction factor of the viral titer, HHV-1 [1] | Rf, reduction factor of the viral titer, HHV-2 (HHV-2 (VR-734-G strain)) |
| --- | --- | --- | --- | --- | --- |
| CC(C)c1cc2c(cc1O)[C@@]1(C)CCC[C@@](C)(CN3C(=O)c4ccccc4C3=O)[C@@H]1CC2 [Compound 8] | > 29 µM | > 29 µM |  |  |  |
| dextran sulfate [DEX-S] |  |  | > 10 µM |  |  |
| CC(C)c1cc2c(cc1O)[C@@]1(C)CCC[C@@](C)(C=O)[C@@H]1CC2 [Compound 9, 18-oxoferruginol] | > 20.8 µM | > 20.8 µM |  | did not show activity; also recorded: did not show reduction of viral titer |  |
| Nc1nc2c(ncn2COCCO)c(=O)[nH]1 [ACV, acyclovir] |  |  |  |  | 10^3 |
